Compound activity: PubChem, several laboratories
Jurkat NFkB inh – lowers PMA/ionomycin-induced NF-kB signal in Jurkat cells; PMA/ionomycin-induced NF-kB luciferase reporter, luminescence; inhibition, % at 4 µM; 0.53% of 330,000 active; in the data active means inhibition above about 50%
CHOP inh – inhibitors of CHOP induction in ER stress response. CHO-K1 CHOP-promoter luciferase, tunicamycin-induced, 15-18 h. inhibition, % at 10 µM. 3.8% of 220,000 active;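 active means compounds that reduced the stress-induced luciferase reporter signal by more than about 70% of percent inhibition, limit read from the data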;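 further: 0% = tunicamycin plus vehicle and 100% = wells without tunicamycin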
Gli-Sufu block – blocks Gli-Sufu signaling in a luciferase reporter; Sufu-KO-LIGHT fibroblasts, Gli luciferase reporter luminescence; inhibition, % at 5 µM; 0.74% of 340,000 active; AID 588413;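 active means inhibition above about 55%, limit read from the data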;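 further: 0% = DMSO-treated cells and 100% = wells with medium but no cells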
UPR CHOP act – apoptotic UPR (CHOP) activation | CHO-CHOP luciferase reporter, luminescence; percent of tunicamycin response over DMSO baseline | activation, % at 10 µM | 0.34% of 330,000 active;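 active means at 10 µM dose, activation of 40% or more, normalized to positive control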;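 further: 100% = tunicamycin at 10 µg/mL and 0% = DMSO alone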
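Test system: CHO CHOP reporter cells. Input: 500 CHO-CHOP cells per well. Medium: F12 with 10% FBS. Technique: luciferase luminescence. Measure: percent activation relative to tunicamycin control. Dosing: 10 µM compound, 0.5% DMSO. Timing: 16-18 h cell attachment, then 6 h compound exposure, 37 °C.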
UPR XBP1 act – adaptive UPR (XBP1) activation; activation, % at 20 µM; 0.33% of 330,000 active; CHO-XBP1 luciferase reporter, IRE1-XBP1 UPR activation, luminescence; percent of tunicamycin response, DMSO as zero;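 active means versus positive control, 20 µM dose yields 30% or more activation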;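 further: 100% = tunicamycin at 10 µg/mL and 0% = DMSO only wells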
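incubation = overnight seeding at 37 °C, 6 h compound treatment at 37 °C | assay system = CHO-XBP1 cells stably carrying IRE1-XBP1-driven luciferase reporter | input = 1000 cells per well | detection = luciferase luminescence | dosing = single point, 20 µM final compound, 1% DMSO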
697 NFkB inh – inhibitors of the PMA/ionomycin-induced NF-kB reporter in 697 B cells. 697 B-cell NF-kB luciferase reporter, 16 h. inhibition, % at 4 µM. 0.33% of 330,000 active. AID 435022; in the data active means inhibition above about 35%
Jurkat NFkB conf – lowers PMA/ionomycin-induced NF-kB signal in Jurkat cells | inhibition, % at 4 µM | 27% of 2,700 active | Jurkat NF-kB luciferase, 16 h | AID 435020 | shares compounds with Jurkat NFkB inh;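 active means inhibition reaching about 45% at 4 µM in either replicate, limit read from the data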;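 further: plate controls were PMA/ionomycin stimulated DMSO wells for no effect and unstimulated DMSO wells for full effect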
* = called active by the depositor; / = no result shown. The list is not random: actives were taken first. Their share in the collection is about 3.9%.

SMILES	Jurkat NFkB inh	CHOP inh	Gli-Sufu block	UPR CHOP act	UPR XBP1 act	697 NFkB inh	Jurkat NFkB conf
COc1ccc2nc(C)cc(Nc3ccc(N4CCN(C)CC4)cc3)c2c1	74*	/	9	2	1	11	-26
CC(C)(C)c1ccc(C(=O)Nc2ccc([N+](=O)[O-])cn2)cc1	-182	15	-75	2	-3	-96	-113
Cc1cccc(C)c1NC(=O)CNC(=O)c1cccc(S(=O)(=O)NCc2cccs2)c1	-26	/	4	-1	0	-38	/
C#CCOCCOCCOCCNc1nc(N2CCN(C(=O)CCCCCCCCCCNC(=O)[C@H](CCCCN)n3cc(C)nn3)CC2)nc(N2CCN(C(=O)CCCCCCCCCCNC(=O)[C@H](CCCN=C(N)N)n3cc(C[C@@H](C)CC)nn3)CC2)n1	-7	/	10	-1	8	-6	/
CCOc1ccc(CN(C)C(C)C(=O)NCCc2ccc(F)cc2)cc1 (configuration not stated)	-15	/	26	1	-2	-6	/
COc1cccc(OCc2cc(C(=O)N3CCN(c4ccccc4OC)CC3)no2)c1	-38	/	8	6	0	-88	/
CC(=O)c1c(C)[nH]c(C(=O)NCCc2c[nH]c3ccccc23)c1C	-34	/	-42	3	-1	-34	/
O=C(N/N=C/c1ccccc1)c1[nH]c2ccc(Br)cc2c1-c1ccccc1	58*	35	46	1	14	34	8
Clc1ccccc1OCc1nc(-c2ccncc2)no1	-86	3	-80	5	3	-107	/
O=C(Nc1nc2ccccc2s1)NC1CCCCC1	-179	-7	-124	4	5	-133	-112
COc1ccc(CS(=O)(=O)/C(Cl)=C(/Cl)C(=O)Nc2ccc(OC)nc2)cc1	81*	/	18	6	-9	-156	85*
C(=N\Nc1nc(-c2ccccn2)nc2ccccc12)/c1ccccc1	101*	88*	/	527*	13	-30	15
CC(C)(C)c1ccc(/C=N/OCC(=O)NCc2ccccc2)cc1	-5	-16	-2	2	-2	6	/
CC(=O)N[C@@H](Cc1ccc(O)cc1)CN1C(N)=NC[C@@H]1CC(C)C	7	/	-9	1	-1	19	/
COc1ccc(-c2nc(CS(=O)CC(=O)N3CCOCC3)c(C)o2)cc1OC (configuration not stated)	0	/	45	0	-5	-2	/
O=C(c1ccc2c(c1)OCCO2)N1CCN(c2ccc([N+](=O)[O-])cc2)CC1	56*	-1	/	0	-5	7	-12
C=C(C)COc1ccc(-c2ncncc2-c2ccc(Br)cc2)c(O)c1	8	/	0	2	2	-3	/
O=C(Nc1ccc(N2CCCC2)c(Cl)c1)c1cccnc1	-6	1	-79	2	4	-3	/
CC(C)N(Cc1ccccc1)C(=O)COC(=O)C1CCCCC1	-2	/	-6	0	-3	3	/
COc1ccc(C(=O)NC(=O)COC(=O)CCS(=O)(=O)c2ccc(C)cc2)cc1	-3	/	-8	0	-3	-30	/
O=c1[nH]c(=O)n(-c2ccccc2)c2c1C(C(F)(F)F)(C(F)(F)F)N=C(CCC1CCCCC1)N2	9	33	19	3	9	-4	/
CC(=O)N1c2ccc(S(=O)(=O)NCCC(=O)Nc3ccc(F)cc3C)cc2CC1C (configuration not stated)	5	/	9	-2	-1	-11	/
S=C1NC[C@H](c2ccccc2)N1CCCCC1CCCCC1	-3	61	3	-1	2	-23	/
Cc1ccc(/C=N/Nc2ccc3ccccc3n2)o1	-147	27	-56	-6	-5	-182	/
CNC(=S)N/N=C/c1c(C)c(C(=O)c2ccc(F)cc2)n2ccccc12	-17	/	2	-1	6	9	/
